Test results as given in ChEMBL document CHEMBL1126651, “Synthesis and biological evaluation of 1-[1-(2-benzo[b]thienyl)cyclohexyl]piperidine homologues at dopamine-uptake and phencyclidine- and sigma-binding sites” (J Med Chem, 1993).

Tests used:
[1] = Ratio of IC50 of [3H]cocaine to that of dopamine; assay type: functional
Rattus norvegicus [2] = species: Rattus norvegicus; assay: (§1) Compound is evaluated for [3H]dopamine uptake inhibition in rat forebrain; assay type: functional
Glutamate NMDA receptor [3] = assay: Ability of compound to displace [3H]TCP from rat brain homogenates; assay type: tissue-based
[4] = biological target: T1, Sodium-dependent dopamine transporter (Rattus norvegicus, UniProt P23977); assay: Displacement of [3H]BTCP (1-[1-(2-benxo[b]thienyl)cyclohexyl]piperidine) from rat forebrain dopamine transporter
How it was run: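 Rat forebrain membranes (40000 g pellet) in 0.32 M sucrose/10 mM Tris·HCl pH 7.4. 0.4-0.6 nM [3H]BTCP incubated with test compound in 50 mM Na phosphate buffer, pH 7.4, for 90 min on ice. Nonspecific binding with 10 µM BTCP. Filtration, then scintillation counting. Six concentrations in triplicate, duplicate experiments on different preparations. IC50 taken as 50% inhibition of total binding.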

[5] = biological target: T1, Sodium-dependent dopamine transporter; assay: Inhibition of [3H]cocaine binding to rat forebrain […]
How it was run: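 Rat forebrain membranes washed in 0.25 M sucrose/10 mM Na2HPO4 pH 7.4. […] Filtration with ice-cold saline wash, then scintillation counting. Six concentrations in triplicate, duplicate experiments on different preparations. IC50 taken as 50% inhibition of total binding.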

Glutamate NMDA receptor [6] = assay: Binding affinity of compound at site labelled by [3H]TCP in guinea pig brain homogenates; assay type: tissue-based
Rattus norvegicus [7] = species: Rattus norvegicus; assay: as §1
Glutamate NMDA receptor [8] = assay: Ability to displace [3H]-TCP from rat brain homogenate; assay type: tissue-based

T1 sequence (P23977 whole entry): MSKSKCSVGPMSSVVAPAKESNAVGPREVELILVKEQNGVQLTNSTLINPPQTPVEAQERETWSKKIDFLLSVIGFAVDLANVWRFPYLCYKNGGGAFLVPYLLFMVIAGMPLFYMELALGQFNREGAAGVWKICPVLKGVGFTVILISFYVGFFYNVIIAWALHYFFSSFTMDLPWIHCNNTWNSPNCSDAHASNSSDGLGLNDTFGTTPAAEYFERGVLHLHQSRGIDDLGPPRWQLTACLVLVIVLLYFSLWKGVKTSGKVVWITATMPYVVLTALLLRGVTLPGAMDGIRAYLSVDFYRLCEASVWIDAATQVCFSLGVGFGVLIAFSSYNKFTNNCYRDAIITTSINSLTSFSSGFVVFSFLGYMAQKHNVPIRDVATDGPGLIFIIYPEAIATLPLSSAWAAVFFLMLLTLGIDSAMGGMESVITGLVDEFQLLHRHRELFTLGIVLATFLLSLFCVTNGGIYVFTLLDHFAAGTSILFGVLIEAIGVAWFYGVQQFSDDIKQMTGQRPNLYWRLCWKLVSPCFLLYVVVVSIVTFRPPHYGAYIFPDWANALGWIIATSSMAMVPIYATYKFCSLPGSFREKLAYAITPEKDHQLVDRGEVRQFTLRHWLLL

Structure (SMILES)	Ratio [1]	IC50 (Rattus norvegicus [2]) [nM]	Ki (Glutamate NMDA receptor [3]) [nM]	IC50 [4] [nM]	IC50 [5] [nM]	Ki (Glutamate NMDA receptor [6]) [nM]	IC50 (Rattus norvegicus [7]) [nM]	Ki (Glutamate NMDA receptor [8]) [nM]
NC1(c2cc3ccccc3s2)CCCCCC1	2.4	550	> 10000	416	1340			
c1ccc2sc(C3(N4CCCCCC4)CCCCC3)cc2c1	0.84	43		18	36	> 10000		
c1ccc2sc(C3(N4CCCCCC4)CCCCCC3)cc2c1	1.5	252	> 10000	67	386			
c1ccc2sc(C3(N4CCCC4)CCCC3)cc2c1	1.4	19		13	26	> 10000		
COC(=O)[C@H]1[C@@H](OC(=O)c2ccccc2)C[C@@H]2CC[C@H]1N2C [COCAINE]							138	
NC1(c2cc3ccccc3s2)CCCCC1	8.8	78		123	684	> 10000		
c1ccc2sc(C3(N4CCCC4)CCCCCC3)cc2c1	1.9	27	> 10000	13	52			
c1ccc2sc(C3(N4CCCCC4)CCCCC3)cc2c1	4.6	9		0.66	41			> 10000
NC1(c2cc3ccccc3s2)CCCC1	6.3	148	> 10000	630	933			
c1ccc2sc(C3(N4CCCCC4)CCCCCC3)cc2c1	2	55	> 10000	19	111			
c1ccc2sc(C3(N4CCCCC4)CCCC3)cc2c1	3.2	24		15	76	> 10000		
c1ccc2sc(C3(N4CCCC4)CCCCC3)cc2c1	1.1	11		6.7	12	> 10000		
c1ccc2sc(C3(N4CCCCCC4)CCCC3)cc2c1	0.47	132		21	62	> 10000		
